Results filed as inconclusive are left out. Calls of active or inactive are those of the source.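 How the source made its calls: active means viability below 80% at one or more tested concentrations, meaning the compound is toxic to the cells; inconclusive means replicate runs disagree on whether viability fell below 80%; inactive means viability of 80% or more at every dose.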
System: not listed separately
Experiment: Vero E6 cell cytotoxicity, dose response, cytotoxicity control for PfM18AAP inhibitor project, set 2 (AID 602225)
Details: Vero E6 viability, CellTiter-Glo luminescence, 72 h; at 50 µM (top of the series)
Procedure, shortened: (§1)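 material = Vero E6 cells | compound = 10-point dose series in 2-fold dilution steps | timing = 72 h compound exposure at 37 °C, 5% CO2 | detection = CellTiter-Glo luminescence | evaluation = % viability and fitted CC50 | benchmarks = DMSO vehicle wells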

SMILES | viability
CN1CCN(c2nc(-c3ccc(O)c(O)c3)cs2)CC1 | 102% (inactive)
COc1ccc(CCCN2CCN(C)CC2)cc1OC | 100% (inactive)
Oc1ccc(-c2csc(Nc3ncccn3)n2)cc1O | 90.7% (inactive)
Oc1ccc(CCNc2ccnc3ccccc23)cc1O | 100% (inactive)
CN1CCN(CCc2ccc(O)c(O)c2)CC1 | 103% (inactive)
CN1CCN(CCCc2ccc(O)c(O)c2)CC1 | 93.4% (inactive)

System: Vero E6 viability, CellTiter-Glo luminescence, 72 h
Experiment: as above
Details: not given
Procedure, shortened: as §1

SMILES | CC50
CCc1ccc(NC(=O)Cc2nc(-c3ccc(O)c(O)c3)cs2)cc1 | 28.7 µM
Oc1ccc(CCNc2c3ccccc3nc3ccccc23)cc1O | 30.9 µM
COc1ccc(CCNC(c2ccccc2)c2ccccc2)cc1OC | 32.6 µM
COc1ccc(CCNc2c3ccccc3nc3ccccc23)cc1OC | 13.9 µM
COc1ccc(CCN(C)c2c3ccccc3nc3ccccc23)cc1OC | 27.8 µM

— PubChem BioAssay AID602225 (Southern Research Specialized Biocontainment Screening …, 2012)
